Tests used:
HeLa [1] = assay: Cytotoxicity against human HeLa cells assessed as cell viability after 5 days by cell viability analyzer; assay type: functional, cell-based; details: 120 h
In short: (§1)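 Cells were grown in DMEM with 10% FBS, 4 mM glutamine, 1 mM sodium pyruvate, penicillin/streptomycin and amphotericin at 37 °C under 5% CO2, then seeded at 20,000 per well. They were exposed to five doses from 0.01 to 10 μM for 5 days, with DMSO vehicle as control. Viable cells were counted, and % viability was calculated as treated/vehicle. IC50 was taken from dose-response curves over three independent experiments.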

MCF10 = assay: Cytotoxicity against human MCF10 cells at 1 to 10 uM; assay type: cell-based; details: mcf10, 10 µM
MDA-MB-231 [2] = assay: Cytotoxicity against human MDA-MB-231 cells assessed as cell viability after 5 days by cell viability analyzer; assay type: functional, cell-based; details: MDA-MB-231, 120 h; in short: as §1
MDA-MB-231 [3] = assay: Ratio of chlorambucil IC50 to compound IC50 for human MDA-MB-231 cells assessed as cell viability after 5 days by cell viability analyzer; assay type: functional
In short: (§2)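 Cells grown in DMEM with 10% FBS, 4 mM glutamine, 1 mM sodium pyruvate, penicillin/streptomycin and amphotericin at 37 °C under 5% CO2. They were seeded at 20,000 per well and exposed to test agents or chlorambucil at 5 doses (0.01–10 μM) for 5 days, with DMSO as vehicle. Viable cells were counted by analyzer and expressed as % of vehicle. IC50s for both agents came from dose-response curves over three independent experiments.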

MCF7 = assay: Ratio of chlorambucil IC50 to compound IC50 for human MCF7 cells assessed as cell viability after 5 days by cell viability analyzer; assay type: functional; in short: as §2
HeLa [4] = assay: Ratio of chlorambucil IC50 to compound IC50 for human HeLa cells assessed as cell viability after 5 days by cell viability analyzer; assay type: functional; in short: as §2

Row | SMILES | IC50 (HeLa [1]) [nM] | Activity (MCF10) | IC50 (MDA-MB-231 [2]) [nM] | Ratio IC50 (MDA-MB-231 [3]) | Ratio IC50 (MCF7) | Ratio IC50 (HeLa [4])
1 | O=C1c2ccccc2C(=O)c2c(O)c(C(c3ccccc3F)N(CCCl)CCCl)cc(O)c21 (stereo not given) | 615 | Toxic | 0.59 | 900 |  | 
2 | O=C1c2ccccc2C(=O)c2c(O)c(C(c3ccc(Cl)cc3)N(CCCl)CCCl)cc(O)c21 (stereo not given) | 185 |  | 48 |  |  | 
3 | COc1cccc(C(c2cc(O)c3c(c2O)C(=O)c2ccccc2C3=O)N(CCCl)CCCl)c1 (stereo not given) | 210 | Toxic | 91.2 |  |  | 
4 | O=C1c2ccccc2C(=O)c2c(O)c(C(Cc3ccccc3)N(CCCl)CCCl)cc(O)c21 (stereo not given) | 665 |  | 51.1 |  |  | 
5 | O=C(O)CCCc1ccc(N(CCCl)CCCl)cc1 [CHLORAMBUCIL] | 943 |  | 520 |  |  | 
6 | O=C1c2ccccc2C(=O)c2c(O)c(C(c3ccccc3)N(CCCl)CCCl)cc(O)c21 (stereo not given) | 339 | Toxic | 137 |  |  | 
7 | CC(C)C(c1cc(O)c2c(c1O)C(=O)c1ccccc1C2=O)N(CCCl)CCCl (stereo not given) | 217 | Toxic | 77.6 |  |  | 
8 | COc1ccc(C(c2cc(O)c3c(c2O)C(=O)c2ccccc2C3=O)N(CCCl)CCCl)cc1 (stereo not given) | 457 | Toxic | 12.9 |  |  | 
9 | O=C1c2ccccc2C(=O)c2c(O)c(C(c3ccc(F)cc3)N(CCCl)CCCl)cc(O)c21 (stereo not given) | 249 | Toxic | 80.7 |  | 100 | 
10 | COc1ccccc1C(c1cc(O)c2c(c1O)C(=O)c1ccccc1C2=O)N(CCCl)CCCl (stereo not given) | 210 | Toxic | 2.13 |  |  | 
11 | O=C1c2ccccc2C(=O)c2c(O)c(C(c3cccc(F)c3)N(CCCl)CCCl)cc(O)c21 (stereo not given) | 166 | Toxic | 59.6 |  |  | 
12 | CC(c1cc(O)c2c(c1O)C(=O)c1ccccc1C2=O)N(CCCl)CCCl (stereo not given) | 154 |  | 1000 |  |  | 
13 | CCC(c1cc(O)c2c(c1O)C(=O)c1ccccc1C2=O)N(CCCl)CCCl (stereo not given) | 105 |  | 84.5 |  |  | 
14 | CC(C)CC(c1cc(O)c2c(c1O)C(=O)c1ccccc1C2=O)N(CCCl)CCCl (stereo not given) | 392 |  | 14.6 |  |  | 
15 | O=C1c2ccccc2C(=O)c2c(O)c(CN(CCCl)CCCl)cc(O)c21 | 139 |  | 211 |  |  | 
16 | O=C1c2cccc(O)c2C(=O)c2c1ccc(C(c1ccccc1)N(CCCl)CCCl)c2O (stereo not given) | 308 |  | 316 |  |  | 
17 | COc1cc(C(c2ccccc2)N(CCCl)CCCl)c(O)c2c1C(=O)c1ccccc1C2=O (stereo not given) | 480 | Toxic | 278 |  |  | 
18 | Cc1ccc(C(c2cc(O)c3c(c2O)C(=O)c2ccccc2C3=O)N(CCCl)CCCl)cc1C (stereo not given) | 234 | Toxic | 389 |  |  | 
19 | Cc1ccc(C(c2cc(O)c3c(c2O)C(=O)c2ccccc2C3=O)N(CCCl)CCCl)cc1 (stereo not given) | 93.8 |  | 22.5 |  |  | 10
20 | CCCC(c1cc(O)c2c(c1O)C(=O)c1ccccc1C2=O)N(CCCl)CCCl (stereo not given) | 152 |  | 61.9 |  |  | 
21 | O=C1c2ccccc2C(=O)c2c(O)c(C(c3ccc(Br)cc3)N(CCCl)CCCl)cc(O)c21 (stereo not given) | 262 |  | 299 |  |  | 
